Compound activity deposited in PubChem BioAssay by several laboratories.
Most compounds without a hit are left out; they make up all but 1.3% or so of the library.
CHT inh: human CHT choline transport inhibition | Q9GZV3 | CHT-expressing cells, membrane potential dye, choline response; active compounds read low | B-score at 10 µM | actives 0.86% (n = 310,000);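 active = B-score over 3 SD under the library average, and starting fluorescence ratio not unusually high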;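 also: choline stimulus applied at its EC90 after an EC20 pre-addition; B-score computed on integrated fluorescence ratio after choline addition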
procasp7 counter: counter-screen: procaspase-7 (human) activation | P55210 | actives 0.093% (n = 330,000) | activation, % at 8.5 µM | recombinant procaspase-7, Ac-DEVD-pNA absorbance 405 nm; D23A/D198A/D206A triple mutant, cannot self-cleave; scale: DMSO 0, 5 µM enzyme 100;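 active = percent activation above the screen-wide mean plus 3 SD, cut at about 25% in these data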
Target sequence (P55210 whole entry D23A/D198A/D206A): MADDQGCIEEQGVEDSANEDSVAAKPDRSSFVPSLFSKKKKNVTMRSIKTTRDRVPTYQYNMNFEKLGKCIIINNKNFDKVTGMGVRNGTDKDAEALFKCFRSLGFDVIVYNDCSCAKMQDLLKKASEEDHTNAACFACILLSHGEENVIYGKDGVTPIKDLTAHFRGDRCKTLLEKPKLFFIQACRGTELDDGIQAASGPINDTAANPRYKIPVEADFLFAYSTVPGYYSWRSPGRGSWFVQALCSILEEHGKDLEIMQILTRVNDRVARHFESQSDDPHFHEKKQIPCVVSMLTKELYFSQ
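signal = Epi-absorbance of released pNA at 405 nm, two timepoints | assay system = Uncleavable procaspase-7 mutant enzyme | reagent = Ac-DEVD-pNA substrate, 400 µM as added | times = 1 h enzyme–compound preincubation and 2 h substrate reaction, both 25 °C | benchmarks = low DMSO alone, high DMSO plus 5 µM PC-7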
proCasp3 act: activators of human procaspase-3; P42574; recombinant procaspase-3 D3A, Ac-DEVD-pNA absorbance 405 nm; activation, % at 8.5 µM; actives 0.11% (n = 330,000); AID 463141;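 active = activation above the mean of all tested compounds plus 3 SD, cut at about 21% in these data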;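 also: 0% = DMSO alone and 100% = DMSO wells spiked with extra 5 µM PC-3 D3A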
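assay system = Procaspase-3 D3A mutant | signal = absorbance at 405 nm, 0 and 120 min | times = 1 h preincubation plus 2 h reaction at 25 °C | repeats = single replicate | read-out = % activation between DMSO and enzyme-spiked controls | medium = Zinc-free HEPES saline buffer with Triton X-100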
CHT allo act: allosteric activators of human choline transporter CHT. Q9GZV3. CHT-expressing cells, membrane potential dye, choline EC20; active compounds read high; LV-AA mutant CHT in HEK293 cells. B-score at 10 µM. actives 0.49% (n = 310,000);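 active = initial fluorescence not abnormally high and integrated response B-score, plate-corrected, over 3 SD above library mean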
CHT act confirm: human CHT activation, confirmatory screen | activation, % at 10 µM | CHT-expressing cells, membrane potential dye fluorescence (FDSS); % of choline EC20–EC90 response window; HEK293 expressing CHT LV-AA mutant; choline added at its EC20 | shares compounds with CHT allo act | actives 91% (n = 2,500);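 active = primary screen active, with duplicate mean activation above negative control mean plus 3 SD, cut at about 11% in these data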
HEK293 MP dye: counter-screen for CHT activators: effect in parental HEK293 cells. shares compounds with CHT allo act. membrane potential dye fluorescence (FDSS); measured after EC20 choline addition. ratio readout change at 10 µM, hits read low. actives 62% (n = 2,500). AID 623908;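 active = duplicate-averaged ratio beyond 3 SD from buffer wells, up or down, though filed actives are nearly all decreases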
* = called active by the depositor; i = inactive; . = no result given.

SMILES	CHT inh	procasp7 counter	proCasp3 act	CHT allo act	CHT act confirm	HEK293 MP dye
Clc1ccc(-c2c[n+](Cc3ccc(Cl)cc3Cl)c3n2CCCCC3)cc1	i	5.6	0.3	28*	66.5*	i
O=C(Nc1cccc(S(=O)(=O)N2CCCC2)c1)c1cccc(S(=O)(=O)N2CCOCC2)c1	.	2.5	4.4	.	.	.
Cn1c(CNC(=O)c2ccc(Cl)cc2)nnc1SCC(=O)N1CCOCC1	i	-2.0	3.3	i	.	.
O=P(c1ccccc1)(c1ccccc1)C(c1ccccn1)P(=O)(c1ccccc1)c1ccccc1	i	12.8	3.0	8.49*	33.9*	i
O=C(C[n+]1cc(-c2ccccc2)n2c1CCCCC2)c1ccc(Cl)cc1	i	-1.7	-2.5	i	.	.
Cc1nc2ccccc2c2oc(C(=O)N3CCC(N4CCCCC4)CC3)cc12	i	-1.2	1.3	7.03*	48.9*	-41.3*
CC(C)(C)C(=O)NCCCc1nc2ccccc2n1CCCOc1ccc(Cl)cc1	i	-3.4	1.9	12*	9.6	i
Cc1c(C)c2ccc(OCc3ccc(C(=O)O)o3)c(C)c2oc1=O	i	15.5	-6.3	7.83*	30.5*	-40*
CCn1cc(C(=O)O)c(=O)c2cc(F)c(N3CCNCC3)cc21	i	1.5	8.4	14.4*	39.4*	-42.1*
CCOC(=O)CSc1nc2sc3c(c2c(=O)n1-c1ccc(C)cc1)CCN(C)C3	i	.	.	i	.	.
CCCCCCn1cc(C(=O)O)c(=O)c2cc(F)c(N3CCN(C)CC3)cc21	i	4.1	-2.3	6.86*	58.6*	-76.3*
CCCOc1ccc(-c2nc(N3CCN(CC)CC3)c3ccccc3n2)cc1	i	8.6	1.8	i	.	.
COc1ccccc1OCC(=O)Nc1ccc2c(c1)n(C)c(=O)n2C	i	11.8	5.4	6.63*	62.7*	-53*
COc1ccc(-c2cn(-c3ccc(OC)cc3)c3[n+]2-c2ccccc2CC3)cc1	i	8.7	8.2	9.51*	52.5*	i
CSCCC(NS(=O)(=O)c1cccc(C(F)(F)F)c1)C(=O)N(C)CCOc1ccc(Cl)cc1 (stereo not given)	i	-0.3	3.1	i	.	.
OC(C#CCCN1CCCCC1)(c1ccccc1)c1ccccc1	i	0.9	3.8	i	.	.
CC[n+]1c(C)sc2cc(OC)ccc21	i	-36.3	-13.1	i	29.1*	-61.6*
Cc1nc(NC(=O)CSc2nccn2C)sc1C(=O)N(C)C	i	11.6	-2.7	i	.	.
Cc1ccc(OCCOC(=O)CN2C(=O)NC3(CCCC3)C2=O)cc1	i	3.4	6.9	i	.	.
FC(F)Oc1ccc(-n2cc(-c3ccc(Cl)cc3)[n+]3c2CCCCC3)cc1	i	8.8	2.1	i	.	.
CN(Cc1ccccc1F)C(=O)CCNC(=O)c1ccc(C(C)(C)C)cc1	.	9.3	0.6	.	.	.
CCCCNC(=O)c1nn2c(C(F)(F)F)cc(-c3ccccc3)nc2c1Br	i	.	.	i	.	.
Nc1nonc1N/N=C\c1ccccc1	i	6.2	8.6	i	.	.
O=C(c1ccco1)N1CCN(C(=O)C2Cc3ccccc3CN2S(=O)(=O)c2ccc(F)cc2)CC1 (stereo not given)	i	3.2	-0.9	i	.	.
CN(C)CCCNc1cc(-c2ccccc2)nc2cc(-c3cccc(F)c3)nn12	i	6.2	5.5	i	.	.
COc1ccc(-c2cc(Cl)cc3c(=O)c4ccccc4n(C)c23)cc1F	i	4.6	15.6	7.31*	25.9*	i
CCN(CC)S(=O)(=O)c1ccc2c(c1)c(=O)c(C(=O)N1CCN(c3ccccn3)CC1)cn2C	i	1.7	4.2	i	.	.
Cc1cccn2c1nc(=S)n2C(=O)c1ccco1	i	5.3	-3.7	i	26.7*	-20.9*
CC(=O)Oc1ccc(-c2cc3ccccc3oc2=O)cc1	i	6.3	1.9	i	.	.
CC(OC(=O)c1cc2sccc2n1C)C(=O)NCc1cccs1 (stereo not given)	i	9.3	5.3	i	.	.
